An excerpt weighted towards active compounds, which were near 4.9% of everything screened.
NF-kB neuron act: compounds increasing NF-kB expression in human neuronal cells; NF-kB reporter expression; hits give high values; fold change at 12.5 µM; hit rate 1.6% among 190,000; AID 1239; in the data active = fold change above about 3.3
STAT3 blocker: STAT3 signaling inhibition; hit rate 0.89% among 190,000; inhibition, % at 5.5 µM; U3A cells, IL-6 STAT3-luciferase reporter, luminescence; host cell line lacks STAT1; AID 862;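 active = inhibition above the mean inhibition across all screened compounds plus 3 SD, cut at about 44% in these data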
STAT1 inh: inhibitors of IFN-gamma induced STAT1 signaling. inhibition, % at 5.5 µM. hit rate 0.35% among 200,000. NIH 3T3 STAT1-luciferase reporter, luminescence;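 active = inhibition above a set limit, the mean inhibition across all tested compounds plus 3 SD, cut at about 34% in these data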
STAT3 act: activators of IL-6 induced STAT3 signaling; U3A cells, IL-6 STAT3-luciferase reporter, luminescence; 100% = signal with IL-6 EC80 alone; activation (% of control), % at 5.6 µM; hit rate 0.91% among 190,000; AID 871;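 active = activation above the screen-wide mean of compound activation plus 3 SD, cut at about 130% in these data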
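Assay system – human STAT1-deficient U3A cells with stable STAT3-luciferase reporter · Also added – IL-6 (33 ng/mL) · Schedule – compound 1 h, then IL-6 6 h at 37 °C · Technique – reporter luminescence signal · Evaluation – % activation versus median of IL-6-stimulated wells · Benchmarks – IL-6-only wells as 100% reference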
APP 5'UTR act: activates APP 5'UTR luciferase reporter; SH-SY5Y APP 5'UTR luciferase reporter, luminescence; zero percent = DMSO vehicle wells; activation, % at 2 µM; hit rate 1% among 190,000; AID 1276;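 active = activation above a set limit, based on mean plus 3 SD of controls, cut at about 140% in these data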
STAT1 act: STAT1 signaling activation; NIH 3T3 STAT1-luciferase reporter, IFN-gamma, luminescence; 100% = IFN-gamma alone, no compound; activation (% of control), % at 5.5 µM; hit rate 2.6% among 200,000; AID 932;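 active = activation above the screen-wide mean activation plus 3 SD, cut at about 130% in these data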
Each line names hits and unclear results; the compound was inactive in the other large screens.

CCOc1ccc(NC(=O)Cn2cncc2-c2ccc([N+](=O)[O-])cc2)cc1	none
c1csc(-c2cnc3ccccc3n2)c1	STAT1 act 129
O=C(c1cncs1)N1CCCC(CNS(=O)(=O)c2cccs2)C1 (stereo not drawn)	none
c1ccc(OCCOc2ncnc3ccccc23)cc1	STAT1 act 133
Cc1c(C(=O)Nc2ccccc2-c2ccccc2)cccc1[N+](=O)[O-]	none
Cc1ccc(OC(=O)c2ccc(Br)o2)cc1	none
C(=N\N=C\c1cccnc1)/c1cccnc1	none
O=C(O)c1ccc(-c2nc(-c3cccc(C(F)(F)F)c3)cs2)cc1	none
C=C(C)CNC(=S)N/N=C/c1c(F)cccc1F	none
COC(=O)c1oc2ccc(OC)cc2c1N	none
COc1ccc(-c2nnc(SCC(=O)c3ccc[nH]3)o2)cc1	NF-kB neuron act 4.7
COc1ccc(-c2csc(NC(=S)NC(=O)/C=C/c3ccco3)n2)cc1OC	none
CC(=O)Nc1nc2cc3c(cc2s1)OCO3	none
CCC(CO)Nc1ncnc2c1cnn2-c1ccc(OC)cc1 (stereo not drawn)	APP 5'UTR act 148, STAT1 act 147
Nc1c(C(=O)Nc2ccc(Cl)cc2)oc2ccccc12	NF-kB neuron act 5.6, STAT3 act 173, APP 5'UTR act 213, STAT1 act 170
O=c1[nH]c(SCc2nc3c(cnn3-c3ccccc3)c(=O)[nH]2)nc2ccccc12	STAT3 act 160
CC1=C/C(=N\OS(=O)(=O)c2ccccc2)C(C(C)C)=CC1=O	NF-kB neuron act 5.9
CC(/C=C1\SC(=O)N(CCCC(=O)O)C1=O)=C\c1ccccc1	STAT3 blocker 84, STAT1 inh 36
O=C(CCCc1nc2ccccc2s1)Nc1ccc(N2CCOCC2)cc1	none
C=CCn1c(N)c(C(=O)Nc2ccc(C)cc2)sc1=S	STAT1 act 131.2
Cc1nc2ccccc2nc(C)c1=NOCc1cccc(Cl)c1	none (no result: STAT3 blocker, STAT3 act)
CC(NC(=O)Nc1nnc(C(F)(F)F)s1)(C(F)(F)F)C(F)(F)F	STAT3 blocker 81.5, STAT1 inh 62.5
CC1=C(C)CC(C(=O)NCC(=O)c2ccccc2)C(C(=O)O)C1 (stereo not drawn)	STAT1 act 133
COc1ccc2c(c1)CCc1c(C(=O)NC3CCCCC3)noc1-2	APP 5'UTR act 145, STAT1 act 129
CCN(CC)c1ccc2cc(-c3nc4ccccc4n3C)c(=O)oc2c1	NF-kB neuron act 4.1, STAT3 act 145, STAT1 act 136
CCN(CCn1cccn1)Cc1c(C(=O)N2C[C@@H](C)O[C@@H](C)C2)nc2ccc(Cl)cn12	none
O=C(Nc1ccccc1C(=O)N/N=C/c1ccncc1)c1ccccc1	STAT3 blocker 67, STAT1 inh 54
CCN(CC)CCN(CC(=O)N(C1CCCCC1)C1CCCCC1)C(=O)c1ccco1	none
O=C(c1ccccc1)c1nn(-c2ccc(Cl)cc2)c(=O)cc1C(F)(F)F	STAT3 act 134
COc1ccc(NC(=O)c2ccc3nccnc3c2)cc1	STAT1 act 131.1
O=C(Nc1ccc2c(c1)OCCO2)c1cncc(Br)c1	NF-kB neuron act 4.9, APP 5'UTR act 157
O=C1c2ccccc2S(=O)(=O)N1CC1CC(c2ccccc2)=NO1 (stereo not drawn)	STAT1 act 132
Cc1ccnc(N2C(=O)c3ccccc3C2O)c1 (stereo not drawn)	APP 5'UTR act 153
CCn1c(SCC(=O)NC(C)(C)C)nnc1-c1ccccn1	none
Fc1ccccc1N=C1NN=C(c2ccccc2)CS1	NF-kB neuron act 4.6, APP 5'UTR act 158, STAT1 act 143
Cc1ccc2nc(-c3sc4nc(C)cc(C)c4c3N)[nH]c2c1	STAT3 act 140.2, APP 5'UTR act 170.1, STAT1 act 131.3
COc1ccc(Cl)cc1-c1nc(-c2ccncc2)no1	none
CCOC(=O)c1oc2ccc(/C=N/O)c(Cl)c2c1C	STAT1 act 132.2
CC(C)(C)NC(=O)COC(=O)CNC(=O)c1cc(Cl)cc([N+](=O)[O-])c1	none
CCOC(=O)c1[nH]c2ccccc2c1NC(=O)c1ccco1	none
Cc1cc(C)nc(NC(=O)c2cc3ccccc3o2)n1	none
CCCC(=O)Nc1ccc(C#Cc2ccccc2)cc1	STAT3 act 146, STAT1 act 140
Clc1ccc(/C=C/c2nc3ccccc3[nH]2)cc1	NF-kB neuron act 3.8, STAT3 blocker 94, STAT1 inh 53 (no result: APP 5'UTR act)
CC(=O)Nc1cccc(C(=O)N/N=C/c2ccc(C)o2)c1	none
CCOC(=O)CSc1nc(C)cc(C)c1C(N)=O	none
CCOC(=O)c1sc(NC(=O)CSc2ccccn2)c(C#N)c1C	NF-kB neuron act 3.8
CCNC(=O)CSc1nnc(-c2cccs2)o1	none
Cc1ccc(NC(=O)c2ccc3nc[nH]c3c2)cc1C	STAT1 act 143
O=C(O)/C=C/c1ccc([N+](=O)[O-])o1	none
O=C(/C=C\Nc1ccc(Cl)cn1)c1ccc(Br)cc1	STAT1 act 134
COc1ccc(N2C(=O)C3CCCN3C2c2ccccc2OC)cc1 (stereo not drawn)	none
O=C(Nc1ccc(-c2nc3ccccc3o2)cc1)c1ccc2c(c1)OCO2	none
N/C(=N\OC(=O)/C=C/c1ccccc1Cl)c1ccncc1	NF-kB neuron act 3.8, APP 5'UTR act 235
CCCCOc1ccc(-c2cc(C(=O)NNC(=S)NCC)c3ccccc3n2)cc1	NF-kB neuron act 4.1, STAT3 blocker 87, STAT1 inh 59, APP 5'UTR act 154
COc1cccc(/C=C/C(=O)c2ccc[nH]2)c1	NF-kB neuron act 6.6, APP 5'UTR act 201
Cc1ccccc1C(=O)O/N=C(\N)c1cccc([N+](=O)[O-])c1	STAT1 act 139
C/C(CC(=O)NCc1ccc(F)cc1)=N\NC(N)=S	none
Cc1ccc(N=C2NC(=O)/C(=C\c3ccsc3)S2)c(C)c1	NF-kB neuron act 4.42
O=C(CCl)Nc1cccc(-c2cnc3ccccc3n2)c1	none (no result: APP 5'UTR act)
N#C/C(=N\Nc1ccccc1F)c1nc(-c2ccccc2)cs1	none
COc1ccccc1-c1noc(-c2ccncc2)n1	none
O=C(N/N=C/C=C/c1ccco1)c1cccnc1	none
O=C(NCc1ccco1)C(=O)NCC(c1ccco1)N1CCOCC1 (stereo not drawn)	none
O=C(Nc1cc([N+](=O)[O-])ccc1N1CCOCC1)c1ccco1	none
CCc1ccc(C2c3[nH]c4ccccc4c3CCN2C(=O)CN2CCN(CC)CC2)cc1 (stereo not drawn)	STAT3 act 134
O=[N+]([O-])c1ccc(-c2nc3ccc([N+](=O)[O-])cc3[nH]2)cc1	STAT1 act 131
COc1cc(SC)ccc1C(=O)Nc1ncc(C)s1	STAT3 blocker 100.5, STAT1 inh 89.7
O=c1c2ccccc2c(C=NC2CCN(Cc3ccccc3)CC2)c(O)n1Cc1ccc2c(c1)OCO2	none
CCOc1ccc(S(=O)(=O)N/N=C2/CC(c3ccccc3)Oc3ccccc32)cc1 (stereo not drawn)	none
Cc1ccc(SCC(=O)NN2C(=O)c3ccccc3C2=O)cc1	none
Cc1nc(/C=C/c2ccccc2)[nH]c(=O)c1-c1ccccc1	STAT1 act 129
COc1ccccc1Nc1nc(N)nc(CN2CC(C)CC(C)C2)n1 (stereo not drawn)	none
O=c1c2c3c(sc2ncn1/N=C/c1ccncc1)CCCC3	none
Cc1cc2ccccn2c1C(=O)Nc1ccccc1	STAT3 act 134.2

Screening data (PubChem)
